# Data reported in ChEMBL document CHEMBL4689842, “EUbOPEN Chemogenomics Library wave 1” (2021).
# System: Fibroblast
# Test: Multiplex assay against human fibroblast
# Format: toxicity, cell-based
# How it was run: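 Compound was added to live cells that had been stained at seeding with Hoechst33342, BioTracker Green Microtubule Cytoskeleton Dye, MitoTracker Red and Annexin V Alexa Fluor 680, and imaging followed on a CQ1 microscope at 37°C and 5% CO2. CellPathfinder machine-learning gating divided cells into Hoechst high-intensity objects or normal cells, normal cells into healthy, pyknosed or fragmented nuclei, and pyknosed cells into mitotic or apoptotic. Tubulin, mitochondrial-mass and membrane-permeability phenotypes are per cents of healthy-nucleus cells.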
# [1] = 12 h, 1 µM, compound concentration 1 uM, replicate 1
# [2] = 12 h, 1 µM, compound concentration 1 uM, replicate 2
# [3] = 12 h, 10 µM, compound concentration 10 uM, replicate 1
# [4] = 12 h, 10 µM, compound concentration 10 uM, replicate 2
# [5] = 24 h, 1 µM, compound concentration 1 uM, replicate 1
# [6] = 24 h, 1 µM, compound concentration 1 uM, replicate 2
# [7] = 24 h, 10 µM, compound concentration 10 uM, replicate 1
# [8] = 24 h, 10 µM, compound concentration 10 uM, replicate 2
# [9] = 48 h, 1 µM, compound concentration 1 uM, replicate 1
# [10] = 48 h, 1 µM, compound concentration 1 uM, replicate 2
# [11] = 48 h, 10 µM, compound concentration 10 uM, replicate 1
# [12] = 48 h, 10 µM, compound concentration 10 uM, replicate 2
structure (smiles),measurement,setting,value
Cc1[nH]c(/C=C2\C(=O)Nc3ccc(S(=O)(=O)N(C)c4cccc(Cl)c4)cc32)c(C)c1C(=O)N1CCN(C)CC1,Population Apoptotic (%),[1],64%
same,Population Fragmented Nuclei (%),[1],25%
same,Population Healthy Nuclei (%),[1],51%
same,Population Hoechst High Intensity Objects (%),[1],8%
same,Population Membrane Permeable-Phenotype (%),[1],40%
same,Population Mitochondria Different-Phenotype (%),[1],6%
same,Population Mitotic Cells (%),[1],35%
same,Population Normal (%),[1],91%
same,Population Pyknosed Nuclei (%),[1],22%
same,Population Tubulin-Different-Phenotype (%),[1],43%
same,Total Cell Count,[1],68
same,Population Apoptotic (%),[2],100%
same,Population Fragmented Nuclei (%),[2],16%
same,Population Healthy Nuclei (%),[2],77%
same,Population Hoechst High Intensity Objects (%),[2],12%
same,Population Membrane Permeable-Phenotype (%),[2],12%
same,Population Mitochondria Different-Phenotype (%),[2],42%
same,Population Mitotic Cells (%),[2],0%
same,Population Normal (%),[2],87%
same,Population Pyknosed Nuclei (%),[2],6%
same,Population Tubulin-Different-Phenotype (%),[2],68%
same,Total Cell Count,[2],90
same,Population Apoptotic (%),[3],61%
same,Population Fragmented Nuclei (%),[3],20%
same,Population Healthy Nuclei (%),[3],61%
same,Population Hoechst High Intensity Objects (%),[3],5%
same,Population Membrane Permeable-Phenotype (%),[3],59%
same,Population Mitochondria Different-Phenotype (%),[3],13%
same,Population Mitotic Cells (%),[3],38%
same,Population Normal (%),[3],94%
same,Population Pyknosed Nuclei (%),[3],18%
same,Population Tubulin-Different-Phenotype (%),[3],93%
same,Total Cell Count,[3],76
same,Population Apoptotic (%),[4],25%
same,Population Fragmented Nuclei (%),[4],10%
same,Population Healthy Nuclei (%),[4],74%
same,Population Hoechst High Intensity Objects (%),[4],12%
same,Population Membrane Permeable-Phenotype (%),[4],40%
same,Population Mitochondria Different-Phenotype (%),[4],97%
same,Population Mitotic Cells (%),[4],75%
same,Population Normal (%),[4],87%
same,Population Pyknosed Nuclei (%),[4],16%
same,Population Tubulin-Different-Phenotype (%),[4],100%
same,Total Cell Count,[4],70
same,Population Apoptotic (%),[5],53%
same,Population Fragmented Nuclei (%),[5],22%
same,Population Healthy Nuclei (%),[5],56%
same,Population Hoechst High Intensity Objects (%),[5],3%
same,Population Membrane Permeable-Phenotype (%),[5],28%
same,Population Mitochondria Different-Phenotype (%),[5],14%
same,Population Mitotic Cells (%),[5],46%
same,Population Normal (%),[5],96%
same,Population Pyknosed Nuclei (%),[5],20%
same,Population Tubulin-Different-Phenotype (%),[5],62%
same,Total Cell Count,[5],64
same,Population Apoptotic (%),[6],100%
same,Population Fragmented Nuclei (%),[6],18%
same,Population Healthy Nuclei (%),[6],72%
same,Population Hoechst High Intensity Objects (%),[6],8%
same,Population Membrane Permeable-Phenotype (%),[6],10%
same,Population Mitochondria Different-Phenotype (%),[6],40%
same,Population Mitotic Cells (%),[6],0%
same,Population Normal (%),[6],91%
same,Population Pyknosed Nuclei (%),[6],9%
same,Population Tubulin-Different-Phenotype (%),[6],55%
same,Total Cell Count,[6],65
same,Population Apoptotic (%),[7],77%
same,Population Fragmented Nuclei (%),[7],41%
same,Population Healthy Nuclei (%),[7],46%
same,Population Hoechst High Intensity Objects (%),[7],7%
same,Population Membrane Permeable-Phenotype (%),[7],38%
same,Population Mitochondria Different-Phenotype (%),[7],50%
same,Population Mitotic Cells (%),[7],22%
same,Population Normal (%),[7],92%
same,Population Pyknosed Nuclei (%),[7],12%
same,Population Tubulin-Different-Phenotype (%),[7],97%
same,Total Cell Count,[7],79
same,Population Apoptotic (%),[8],100%
same,Population Fragmented Nuclei (%),[8],17%
same,Population Healthy Nuclei (%),[8],73%
same,Population Hoechst High Intensity Objects (%),[8],8%
same,Population Membrane Permeable-Phenotype (%),[8],84%
same,Population Mitochondria Different-Phenotype (%),[8],100%
same,Population Mitotic Cells (%),[8],0%
same,Population Normal (%),[8],91%
same,Population Pyknosed Nuclei (%),[8],9%
same,Population Tubulin-Different-Phenotype (%),[8],100%
same,Total Cell Count,[8],71
same,Population Apoptotic (%),[9],61%
same,Population Fragmented Nuclei (%),[9],30%
same,Population Healthy Nuclei (%),[9],48%
same,Population Hoechst High Intensity Objects (%),[9],11%
same,Population Membrane Permeable-Phenotype (%),[9],17%
same,Population Mitochondria Different-Phenotype (%),[9],13%
same,Population Mitotic Cells (%),[9],38%
same,Population Normal (%),[9],88%
same,Population Pyknosed Nuclei (%),[9],21%
same,Population Tubulin-Different-Phenotype (%),[9],65%
same,Total Cell Count,[9],68
same,Population Apoptotic (%),[10],50%
same,Population Fragmented Nuclei (%),[10],16%
same,Population Healthy Nuclei (%),[10],80%
same,Population Hoechst High Intensity Objects (%),[10],17%
same,Population Membrane Permeable-Phenotype (%),[10],27%
same,Population Mitochondria Different-Phenotype (%),[10],15%
same,Population Mitotic Cells (%),[10],50%
same,Population Normal (%),[10],82%
same,Population Pyknosed Nuclei (%),[10],2%
same,Population Tubulin-Different-Phenotype (%),[10],81%
same,Total Cell Count,[10],88
same,Population Apoptotic (%),[11],66%
same,Population Fragmented Nuclei (%),[11],40%
same,Population Healthy Nuclei (%),[11],37%
same,Population Hoechst High Intensity Objects (%),[11],11%
same,Population Membrane Permeable-Phenotype (%),[11],16%
same,Population Mitochondria Different-Phenotype (%),[11],76%
same,Population Mitotic Cells (%),[11],33%
same,Population Normal (%),[11],88%
same,Population Pyknosed Nuclei (%),[11],22%
same,Population Tubulin-Different-Phenotype (%),[11],100%
same,Total Cell Count,[11],76
same,Population Apoptotic (%),[12],50%
same,Population Fragmented Nuclei (%),[12],21%
same,Population Healthy Nuclei (%),[12],72%
same,Population Hoechst High Intensity Objects (%),[12],8%
same,Population Membrane Permeable-Phenotype (%),[12],25%
same,Population Mitochondria Different-Phenotype (%),[12],52%
same,Population Mitotic Cells (%),[12],50%
same,Population Normal (%),[12],91%
same,Population Pyknosed Nuclei (%),[12],6%
same,Population Tubulin-Different-Phenotype (%),[12],95%
same,Total Cell Count,[12],72
